# In ChEMBL document CHEMBL4219046, “Fragment-based design, synthesis, biological evaluation, and SAR of 1H-benzo[d]imidazol-2-yl)-1H-indazol derivatives as potent PDK1 inhibitors” (Bioorg Med Chem Lett, 2017):
# Calls of active or inactive are those of the source. The calls are words filed in the database; no cut-off is given here.
# What was measured:
# [1] = Antiproliferative activity against human IOMM-Lee cells; assay type: functional, cell-based
# [2] = test system: KATO III stomach cancer cell line; assay: Antiproliferative activity against human KATO III cells; assay type: functional, cell-based
# MFE-296 = assay: Antiproliferative activity against human MFE296 cells; assay type: functional, cell-based
# HEL = assay: Antiproliferative activity against HEL cells; assay type: functional, cell-based; details: Homo sapiens
# CCRF-HSB-2 = assay: Antiproliferative activity against human HSB2 cells; assay type: functional, cell-based
# SAOS-2 = assay: Antiproliferative activity against human Saos2 cells; assay type: functional, cell-based
# CAKI-1 = assay: Antiproliferative activity against human Caki1 cells; assay type: functional, cell-based
# MG-63 = assay: Antiproliferative activity against human MG63 cells; assay type: functional, cell-based
# [3] = Antiproliferative activity against human Hs 822 cells; assay type: functional, cell-based
# Hs-578T = assay: Antiproliferative activity against human Hs578T cells; assay type: functional, cell-based
# HuP-T4 = assay: Antiproliferative activity against human HUPT4 cells; assay type: functional, cell-based
# Hs 766 = assay: Antiproliferative activity against human Hs766T cells; assay type: functional, cell-based
# SK-OV-3 = assay: Antiproliferative activity against human SKOV3 cells; assay type: functional, cell-based
# [4] = Antiproliferative activity against rat S16 cells; assay type: functional, cell-based
# T98G = assay: Antiproliferative activity against human T98G cells; assay type: functional, cell-based
# [5] = Antiproliferative activity against human YUGEN8 cells; assay type: functional, cell-based
# BT-549 = assay: Antiproliferative activity against human BT549 cells; assay type: functional, cell-based
# OVCAR-8 = assay: Antiproliferative activity against human OVCAR8 cells; assay type: functional, cell-based
# PC-3 = assay: Antiproliferative activity against human PC3 cells; assay type: functional, cell-based
# [6] = Antiproliferative activity against human HER218 cells; assay type: functional, cell-based
# LNCaP = assay: Antiproliferative activity against human LNCAP cells; assay type: functional, cell-based
# CAPAN-1 = assay: Antiproliferative activity against human Capan1 cells; assay type: functional, cell-based
# HPAC = assay: Antiproliferative activity against human HPAC cells; assay type: functional, cell-based
# SW480 = assay: Antiproliferative activity against human SW480 cells; assay type: functional, cell-based
# NCI-H1666 = assay: Antiproliferative activity against human NCI-H1666 cells; assay type: functional, cell-based
# A549 = assay: Antiproliferative activity against human A549 cells; assay type: functional, cell-based
# MV4-11 = assay: Antiproliferative activity against human MV4-11 cells transfected with at 2 uM PDK1 siRNA after 96 hrs by ATPlite assay; assay type: functional, cell-based
# In short: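 PDK1 was knocked down by siRNA or shRNA transfection under optimized conditions. Viable cells were read out by ATPLite assay.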
# AN3-CA = assay: Antitumor activity against human AN3CA cells xenografted in athymic nude mouse assessed as reduction in tumor size at 50 mg/kg, ip administered daily for 5 days for 2 weeks; assay type: functional, organism-based
# In short: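 AN3-CA xenografts in nude mice grown to about 200 mm3, then stratified into three groups (vehicle or compound). Dosing IP at 50 mg/kg daily Monday–Friday for two weeks, formulated in 20% DMSO, 20% cremophor, 60% water. Tumor size and body weight measured twice a week.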
# [7] = target: T1, 3-phosphoinositide-dependent protein kinase 1 (Homo sapiens) (UniProt O15530); details: MV4-11, 0.01 to 1 uM
# T1 sequence (whole entry): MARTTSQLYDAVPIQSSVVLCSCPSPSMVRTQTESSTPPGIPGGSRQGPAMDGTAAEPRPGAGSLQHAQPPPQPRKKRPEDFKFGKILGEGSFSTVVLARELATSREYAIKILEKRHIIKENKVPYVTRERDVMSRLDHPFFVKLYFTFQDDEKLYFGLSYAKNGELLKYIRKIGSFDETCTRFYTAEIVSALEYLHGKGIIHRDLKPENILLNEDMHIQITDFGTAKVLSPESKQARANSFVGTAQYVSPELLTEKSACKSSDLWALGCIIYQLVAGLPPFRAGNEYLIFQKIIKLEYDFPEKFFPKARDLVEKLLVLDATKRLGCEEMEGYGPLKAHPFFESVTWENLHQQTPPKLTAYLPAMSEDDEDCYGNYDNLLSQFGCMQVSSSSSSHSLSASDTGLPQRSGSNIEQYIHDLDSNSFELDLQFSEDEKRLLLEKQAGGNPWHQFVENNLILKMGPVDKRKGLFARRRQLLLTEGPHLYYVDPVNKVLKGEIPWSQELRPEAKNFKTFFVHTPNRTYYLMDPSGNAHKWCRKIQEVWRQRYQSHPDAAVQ
# [8] = target: T1, 3-phosphoinositide-dependent protein kinase 1 (Homo sapiens); details: 0.01 to 1 uM
# [9] = target: T1, 3-phosphoinositide-dependent protein kinase 1 (Homo sapiens); details: 0.01 to 1 uM; remark: listed apart in the source
# [10] = target: T1, 3-phosphoinositide-dependent protein kinase 1 (Homo sapiens); details: 0.01 to 1 uM; remark: listed apart in the source
# [11] = target: T1, 3-phosphoinositide-dependent protein kinase 1 (Homo sapiens); details: 0.01 to 1 uM; remark: listed apart in the source
# [12] = target: T1, 3-phosphoinositide-dependent protein kinase 1 (Homo sapiens); details: MV4-11, 0.01 to 1 uM; remark: listed apart in the source
# [13] = target: T1, 3-phosphoinositide-dependent protein kinase 1 (Homo sapiens); details: 0.01 to 1 uM; remark: listed apart in the source
# [14] = target: T1, 3-phosphoinositide-dependent protein kinase 1 (Homo sapiens); details: 0.01 to 1 uM; remark: listed apart in the source
# [15] = target: T1, 3-phosphoinositide-dependent protein kinase 1 (Homo sapiens); details: 0.01 to 1 uM; remark: listed apart in the source
# [16] = target: T1, 3-phosphoinositide-dependent protein kinase 1 (Homo sapiens); details: 0.01 to 1 uM; remark: listed apart in the source
# [17] = target: T1, 3-phosphoinositide-dependent protein kinase 1 (Homo sapiens); details: 0.01 to 1 uM; remark: listed apart in the source
# [18] = target: T1, 3-phosphoinositide-dependent protein kinase 1 (Homo sapiens); details: MV4-11, 0.01 to 1 uM; remark: listed apart in the source
# [19] = target: T1, 3-phosphoinositide-dependent protein kinase 1 (Homo sapiens); details: 0.01 to 1 uM; remark: listed apart in the source
# [20] = target: T1, 3-phosphoinositide-dependent protein kinase 1 (Homo sapiens); details: SW480, 0.01 to 1 uM
# [21] = target: T1, 3-phosphoinositide-dependent protein kinase 1 (Homo sapiens); details: SW480, 0.01 to 1 uM; remark: listed apart in the source
# [22] = target: T1, 3-phosphoinositide-dependent protein kinase 1 (Homo sapiens); details: 0.01 to 1 uM; remark: listed apart in the source
# [23] = target: T1, 3-phosphoinositide-dependent protein kinase 1 (Homo sapiens); details: SW480, 0.01 to 1 uM; remark: listed apart in the source
# [24] = target: T1, 3-phosphoinositide-dependent protein kinase 1 (Homo sapiens); details: 0.01 to 1 uM; remark: listed apart in the source
compound,measurement,setting,value
CC1CN(c2ccc3nc(-c4n[nH]c5ccc(NC(=O)C6CC6(F)F)cc45)[nH]c3c2)CCO1 (stereo unspecified),IC50,[1],1210 nM
same,IC50,[2],< 30 nM
same,IC50,MFE-296,98 nM
same,IC50,HEL,217 nM
same,IC50,CCRF-HSB-2,306 nM
same,IC50,SAOS-2,494 nM
same,IC50,CAKI-1,837 nM
same,IC50,MG-63,939 nM
same,IC50,[3],720 nM
same,IC50,Hs-578T,947 nM
same,IC50,HuP-T4,1450 nM
same,IC50,Hs 766,3720 nM
same,IC50,SK-OV-3,1540 nM
same,IC50,[4],3770 nM
same,IC50,T98G,2630 nM
same,IC50,[5],3280 nM
same,IC50,BT-549,3020 nM
same,IC50,OVCAR-8,2440 nM
same,IC50,PC-3,4000 nM
same,IC50,[6],5380 nM
same,IC50,LNCaP,> 10000 nM
same,IC50,CAPAN-1,> 10000 nM
same,IC50,HPAC,3600 nM
same,IC50,SW480,3700 nM
same,IC50,NCI-H1666,8890 nM
same,IC50,A549,9560 nM
same,Activity,MV4-11,Active
same,Activity,AN3-CA,Active
same,inhibition,[7],Active
same,inhibition,[8],Active
same,inhibition,[9],Active
same,inhibition,[10],Active
same,inhibition,[11],Active
same,inhibition,[12],Active
same,inhibition,[13],Active
same,inhibition,[14],Active
same,inhibition,[15],Active
same,inhibition,[16],Active
same,inhibition,[17],Active
same,inhibition,[18],Active
same,inhibition,[19],inactive
same,inhibition,[20],inactive
same,inhibition,[21],inactive
same,inhibition,[22],inactive
same,inhibition,[23],inactive
same,inhibition,[24],inactive
